# In article PMC6044410 (Structure (London, England : 1993), 2017):
# Several values for one entry are separate records, joined by “and”; a condition that tells them apart may be missing. Equal entries are not always repeated. Where two headings read alike, the source gives them in different places. Square brackets hold non-standard residues; d marks the D form. Peptide text beside a SMILES is read from it. * marks the point of attachment. FITC = O=C1OC2(c3ccc(O)cc3Oc3cc(O)ccc32)c2ccc(NC(=S)*)cc21; pT = C[C@@H](OP(=O)(O)O)[C@H](N)C(=O)O; pS = N[C@@H](COP(=O)(O)O)C(=O)O
# T1: mouse TopBP1 BRCT4/5 (553-749), untagged (mouse, UniProt Q6ZQF0 553-749)
# T1 sequence (looked up): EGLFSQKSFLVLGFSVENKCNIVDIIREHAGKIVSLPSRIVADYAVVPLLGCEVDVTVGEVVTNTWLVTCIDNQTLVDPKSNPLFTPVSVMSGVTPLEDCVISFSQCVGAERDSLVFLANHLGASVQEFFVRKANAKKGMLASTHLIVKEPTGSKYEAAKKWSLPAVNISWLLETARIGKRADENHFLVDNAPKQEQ
# B1: FITC-labelled BLM pSer304 peptide (FITC-DTDFVPPpSPEEII-NH2) (peptide)
# peptide: {FITC}-DTDFVPP[pS]PEEII-NH2
# B2: FITC-labelled BLM pSer338 peptide (FITC-KEDVLSTpSKDL-NH2) (peptide)
# peptide: {FITC}-KEDVLST[pS]KDL-NH2
# B3: Unphosphorylated Ser304 BLM peptide (FITC-DTDFVPPSPEEII-NH2) (peptide)
# peptide: {FITC}-DTDFVPPSPEEII-NH2
# Columns and labels:
# [1] = molecular target: GST-hTopBP1 BRCT5 WT (Homo sapiens, UniProt Q92547); assay: Fluorescence polarization binding, GST-hBRCT5 WT
# GST-hTopBP1 BRCT5 WT, sequence (Q92547 641-746): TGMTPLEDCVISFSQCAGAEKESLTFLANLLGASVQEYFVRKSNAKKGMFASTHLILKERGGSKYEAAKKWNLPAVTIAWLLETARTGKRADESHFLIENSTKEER
# [2] = molecular target: TopBP1 BRCT4/5, untagged and GST-tagged forms (Homo sapiens, UniProt Q92547); assay: Fluorescence polarization binding, untagged and GST-tagged TopBP1 forms compared
# TopBP1 BRCT4/5, untagged and GST-tagged forms, sequence (Q92547 549-746): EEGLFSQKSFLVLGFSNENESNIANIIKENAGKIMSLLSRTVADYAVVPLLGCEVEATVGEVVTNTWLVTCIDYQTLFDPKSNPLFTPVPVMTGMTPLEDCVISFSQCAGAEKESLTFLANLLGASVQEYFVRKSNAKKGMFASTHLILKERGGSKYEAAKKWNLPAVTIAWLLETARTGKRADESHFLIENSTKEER
# Procedure, shortened: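 Untagged BRCT4/5 was prepared by overnight PreScission cleavage of the GST fusion at 4 °C, then anion exchange at pH 7.0, glutathione-bead removal of GST, and gel filtration. Read-out was ex 485/em 538 nm; KD was curve-fitted and averaged over ≥3 measurements.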
# [3] = molecular target: GST-hBRCT5 M689A (Homo sapiens, UniProt Q92547, M689A); assay: Fluorescence polarization binding, GST-hBRCT5 M689A
# GST-hBRCT5 M689A, sequence (Q92547 641-746 M689A): as the sequence (Q92547 641-746) above, with M49A counted along it
# [4] = molecular target: human TopBP1 BRCT5, 641-746 (UniProt Q92547); assay: fluorescence polarization titration; details: reference: pSer304 peptide mock-treated without λ phosphatase; sites S304
# [5] = molecular target: T1, mouse TopBP1 BRCT4/5 (553-749), untagged; assay: fluorescence polarisation
# [6] = molecular target: GST-human TopBP1 BRCT4/5 (549-746) (human, UniProt Q92547 549-746); assay: fluorescence polarisation
# GST-human TopBP1 BRCT4/5 (549-746), sequence (Q92547 549-746): as the sequence (Q92547 549-746) above
# [7] = molecular target: GST-human TopBP1 BRCT5 S654A (human, UniProt Q92547 641-746, S654A); assay: fluorescence polarisation
# GST-human TopBP1 BRCT5 S654A, sequence (Q92547 641-746 S654A): as the sequence (Q92547 641-746) above, with S14A counted along it
# [8] = molecular target: GST-human TopBP1 BRCT5 A707K (human, UniProt Q92547 641-746, A707K); assay: fluorescence polarisation
# GST-human TopBP1 BRCT5 A707K, sequence (Q92547 641-746 A707K): as the sequence (Q92547 641-746) above, with A67K counted along it
# [9] = molecular target: GST-human TopBP1 BRCT5 Y678A (human, UniProt Q92547 641-746, Y678A); assay: fluorescence polarisation
# GST-human TopBP1 BRCT5 Y678A, sequence (Q92547 641-746 Y678A): as the sequence (Q92547 641-746) above, with Y38A counted along it
# [10] = molecular target: GST-human TopBP1 BRCT5 K704A (human, UniProt Q92547 641-746, K704A); assay: fluorescence polarisation
# GST-human TopBP1 BRCT5 K704A, sequence (Q92547 641-746 K704A): as the sequence (Q92547 641-746) above, with K64A counted along it
# [11] = molecular target: GST-human TopBP1 BRCT5 A707D (human, UniProt Q92547 641-746, A707D); assay: fluorescence polarisation
# GST-human TopBP1 BRCT5 A707D, sequence (Q92547 641-746 A707D): as the sequence (Q92547 641-746) above, with A67D counted along it
# [12] = molecular target: GST-human TopBP1 BRCT5 M689A (human, UniProt Q92547 641-746, M689A); assay: fluorescence polarisation
# GST-human TopBP1 BRCT5 M689A, sequence (Q92547 641-746 M689A): as the sequence (Q92547 641-746) above, with M49A counted along it
# [13] = molecular target: GST-human TopBP1 BRCT5 R681E/K682E (human, UniProt Q92547 641-746, R681E | K682E); assay: fluorescence polarisation
# GST-human TopBP1 BRCT5 R681E/K682E, sequence (Q92547 641-746 R681E/K682E): as the sequence (Q92547 641-746) above, with R41E, K42E counted along it
# [14] = molecular target: T2, GST-human TopBP1 BRCT5 (641-746), wild type (human, UniProt Q92547 641-746); assay: fluorescence polarisation
# T2 sequence (Q92547 641-746): as the sequence (Q92547 641-746) above
# [15] = molecular target: GST-human TopBP1 BRCT5 K686E/K687E (human, UniProt Q92547 641-746, K686E | K687E); assay: fluorescence polarisation
# GST-human TopBP1 BRCT5 K686E/K687E, sequence (Q92547 641-746 K686E/K687E): as the sequence (Q92547 641-746) above, with K46E, K47E counted along it
# [16] = molecular target: human TopBP1 BRCT4/5 (549-746), untagged (human, UniProt Q92547 549-746); assay: fluorescence polarisation
# human TopBP1 BRCT4/5 (549-746), untagged, sequence (Q92547 549-746): as the sequence (Q92547 549-746) above
# [17] = molecular target: T2, GST-human TopBP1 BRCT5 (641-746), wild …; assay: fluorescence polarisation; remark: listed apart in the source
# [18] = molecular target: T2, GST-human TopBP1 BRCT5 (641-746), wild …; assay: fluorescence polarisation; remark: listed apart in the source
molecule,measurement,setting,value
CC[C@H](C)[C@H](NC(=O)[C@@H](NC(=O)[C@H](CCC(=O)O)NC(=O)[C@H](CCC(=O)O)NC(=O)[C@@H]1CCCN1C(=O)[C@H](CO)NC(=O)[C@@H]1CCCN1C(=O)[C@@H]1CCCN1C(=O)[C@@H](NC(=O)[C@H](Cc1ccccc1)NC(=O)[C@H](CC(=O)O)NC(=O)[C@@H](NC(=O)[C@H](CC(=O)O)NC(=S)Nc1ccc2c(c1)C(=O)OC21c2ccc(O)cc2Oc2cc(O)ccc21)[C@@H](C)O)C(C)C)[C@@H](C)CC)C(N)=O [Ser304] ({FITC}-DTDFVPPSPEEII-NH2),Kd,"[1]; KD, FP, BLM pSer304 peptide treated with λ phosphatase, 1 hour at 30 °C",≥ 60 µM
CC[C@H](C)[C@H](NC(=O)[C@@H](NC(=O)[C@H](CCC(=O)O)NC(=O)[C@H](CCC(=O)O)NC(=O)[C@@H]1CCCN1C(=O)[C@H](COP(=O)(O)O)NC(=O)[C@@H]1CCCN1C(=O)[C@@H]1CCCN1C(=O)[C@@H](NC(=O)[C@H](Cc1ccccc1)NC(=O)[C@H](CC(=O)O)NC(=O)[C@@H](NC(=O)[C@H](CC(=O)O)NC(=S)Nc1ccc2c(c1)C(=O)OC21c2ccc(O)cc2Oc2cc(O)ccc21)[C@@H](C)O)C(C)C)[C@@H](C)CC)C(N)=O [pSer304] ({FITC}-DTDFVPP[pS]PEEII-NH2),Kd,[2],3 to 6 µM
"CC[C@H](C)[C@H](NC(=O)[C@H](Cc1ccccc1)NC(=O)CNC(=S)Nc1ccc2c(c1)C(=O)OC21c2ccc(O)cc2Oc2cc(O)ccc21)C(=O)N[C@@H](CC(=O)O)C(=O)N[C@@H](COP(=O)(O)O)C(=O)N[C@@H](CC(=O)O)C(=O)N[C@H](C(=O)N[C@@H](CC(=O)O)C(=O)N[C@H](C(=O)N[C@@H](CCC(=O)O)C(=O)N[C@@H](CCC(=O)O)C(=O)N[C@@H](CCC(=O)O)C(N)=O)C(C)C)[C@@H](C)OP(=O)(O)O [MDC1, reference compound] ({FITC}-GFID[pS]D[pT]DVEEE-NH2)",Kd,[3],15 ± 1 µM
same,Kd,[1],15 ± 1 µM
"BLM (Bloom syndrome, RecQ-like helicase) 297-309 (from UniProt P54132) λ phosphatase-treated pSer304 peptide",KD,[4],weaker; reference 2.6 ± 0.4
CC(C)C[C@H](NC(=O)[C@H](CC(=O)O)NC(=O)[C@H](CCCCN)NC(=O)[C@H](COP(=O)(O)O)NC(=O)[C@@H](NC(=O)[C@H](CO)NC(=O)[C@H](CC(C)C)NC(=O)[C@@H](NC(=O)[C@H](CC(=O)O)NC(=O)[C@H](CCC(=O)O)NC(=O)[C@H](CCCCN)NC(=S)Nc1ccc2c(c1)C(=O)OC21c2ccc(O)cc2Oc2cc(O)ccc21)C(C)C)[C@@H](C)O)C(N)=O [pSer338] ({FITC}-KEDVLST[pS]KDL-NH2),Kd,[1],≥ 300 µM
B1,Kd,[5],6 ± 2 µM
same,Kd,[6],6 ± 1 µM
same,Kd,[7],33 ± 3 µM
same,Kd,[8],70 ± 20 µM
same,Kd,[9],18 ± 2 µM
same,Kd,[10],42 ± 3 µM
same,Kd,[11],320 ± 40 µM
same,Kd,[12],53 ± 4 µM
same,Kd,[13],45 ± 2 µM
same,Kd,[14],3.9 ± 0.3 µM
same,Kd,[15],36 ± 3 µM
same,Kd,[16],3.2 ± 0.8 µM
same,Kd,[17],2.6 µM and 3.7 µM
B2,Kd,[14],285 ± 10 µM
B3,Kd,[18],60 ± 10 µM
